This note sets out measurements from paper PMC6744591 (Heliyon, 2019).

Data set [1] has as its system alloxan induced diabetes rats. The data set is described as follows: Blood glucose lowering in alloxan-induced diabetic rats. The data set is classed as in vivo, Wister rats. A digest of the protocol:
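Alloxan at 150 mg/kg i.p. in normal saline given to Wistar rats (~190 g); rats above 120 mg/dl glucose after 5–7 days counted as diabetic. Rats fasted 12 h, water allowed, fasted throughout; 9 per group. […] Basal glucose taken first; tail-vein glucometer readings at set intervals, triplicate averages.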

Data set [2] in a line: Pharmacokinetics: plasma concentration of insulin in diabetic rats. The data set is classed as in vivo. Particulars: for Tmax: plasma insulin, HPLC-UV.

For the substance insulin [Ins-solu], in data set [1] (fasted, oral, 40.0 I.U/kg, glucometer, % of initial level), the “decrease in blood glucose levels” value was 1–2%. Further, the “maximum decrease in blood glucose levels” value in data set [1] (fasted, subcutaneous, 4.0 I.U/kg, at 4 h) was greater than 60%. In addition, the “time for which decrease in blood glucose level was sustained” value in data set [1] (subcutaneous, 4.0 I.U/kg) was “over 4 h”. In addition, the Tmax in data set [2] (oral, 40 IU/kg) worked out at 3.0 h; in data set [2] (subcutaneous, 4.0 IU/kg), 1.0 h. In data set [2] (subcutaneous, 4.0 IU/kg, over 12 h, linear trapezoidal rule, mean ± SD, n = 5), this substance registered an AUC of 342.56 ± 30.9 µg/mL/h.
